According to publication PMC4424118 (Nature structural & molecular biology, 2015):

What was measured:
MRGPRX2 [1] = biological target: T1, MRGPRX2 (Homo sapiens, UniProt Q96LB1); experiment: TANGO β-arrestin recruitment assay, MRGPRX2; type: cell-based; conditions: NCC-1 screen, confirmed in concentration-response studies
T1 sequence (Q96LB1 1-330): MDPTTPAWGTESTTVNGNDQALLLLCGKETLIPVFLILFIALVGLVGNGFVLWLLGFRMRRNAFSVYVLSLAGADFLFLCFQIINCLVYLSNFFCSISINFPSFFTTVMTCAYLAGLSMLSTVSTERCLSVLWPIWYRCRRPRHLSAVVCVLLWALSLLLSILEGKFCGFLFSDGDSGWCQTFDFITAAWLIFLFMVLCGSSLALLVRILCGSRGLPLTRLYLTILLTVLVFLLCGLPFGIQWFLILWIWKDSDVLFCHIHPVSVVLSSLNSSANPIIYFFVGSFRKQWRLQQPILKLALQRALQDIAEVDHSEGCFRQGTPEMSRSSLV

[2] = tested on: 91 orphan and poorly annotated GPCRs; experiment: TANGO screen of the NCC-1 library; type: cell-based, human
[3] = biological target: NTSR2 neurotensin receptor (Homo sapiens, UniProt O95665); experiment: TANGO β-arrestin recruitment assay, NTSR2; type: cell-based; conditions: for agonist activity at NTSR2 neurotensin receptors: TANGO, agonist mode
Sequence of NTSR2 neurotensin receptor (O95665 whole entry): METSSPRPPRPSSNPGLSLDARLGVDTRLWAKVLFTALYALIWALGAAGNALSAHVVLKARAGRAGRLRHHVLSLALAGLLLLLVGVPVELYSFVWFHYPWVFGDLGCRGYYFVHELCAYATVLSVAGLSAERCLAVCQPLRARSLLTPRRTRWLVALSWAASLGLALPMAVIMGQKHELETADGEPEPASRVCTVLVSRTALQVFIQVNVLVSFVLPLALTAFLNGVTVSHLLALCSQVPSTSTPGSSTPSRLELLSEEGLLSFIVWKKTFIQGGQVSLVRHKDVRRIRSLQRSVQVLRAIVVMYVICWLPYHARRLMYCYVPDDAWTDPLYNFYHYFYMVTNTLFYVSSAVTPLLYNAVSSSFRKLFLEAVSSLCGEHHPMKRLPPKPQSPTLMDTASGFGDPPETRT

[4] = biological target: MLNR motilin receptor TANGO construct; experiment: TANGO
Sequence of MLNR motilin receptor TANGO construct (O43193 whole entry): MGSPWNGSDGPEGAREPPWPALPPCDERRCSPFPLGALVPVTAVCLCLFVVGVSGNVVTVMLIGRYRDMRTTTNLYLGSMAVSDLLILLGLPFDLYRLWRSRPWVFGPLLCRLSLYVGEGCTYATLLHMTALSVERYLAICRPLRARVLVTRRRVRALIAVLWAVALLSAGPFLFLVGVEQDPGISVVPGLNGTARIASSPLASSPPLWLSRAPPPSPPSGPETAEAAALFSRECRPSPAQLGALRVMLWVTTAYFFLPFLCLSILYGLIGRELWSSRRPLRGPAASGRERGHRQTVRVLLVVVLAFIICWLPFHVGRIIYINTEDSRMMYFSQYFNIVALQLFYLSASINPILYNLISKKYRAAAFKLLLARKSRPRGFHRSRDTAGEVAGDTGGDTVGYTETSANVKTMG

HTR1D serotonin receptor = HTR1D serotonin receptor (Homo sapiens, UniProt P28221); experiment: TANGO assay in antagonist mode, HTR1D; type: cell-based; conditions: 1 μM clozapine
Sequence of HTR1D serotonin receptor (P28221 whole entry): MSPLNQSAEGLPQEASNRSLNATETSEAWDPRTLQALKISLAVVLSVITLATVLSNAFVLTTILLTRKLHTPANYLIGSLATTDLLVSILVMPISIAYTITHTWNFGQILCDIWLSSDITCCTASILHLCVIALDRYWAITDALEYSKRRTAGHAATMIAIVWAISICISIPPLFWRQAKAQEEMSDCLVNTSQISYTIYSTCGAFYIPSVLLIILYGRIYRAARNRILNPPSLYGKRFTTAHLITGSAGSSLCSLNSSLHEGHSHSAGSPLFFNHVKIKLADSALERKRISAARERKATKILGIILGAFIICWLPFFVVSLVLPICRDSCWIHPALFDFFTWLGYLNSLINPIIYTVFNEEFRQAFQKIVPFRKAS

HTR1A serotonin receptor = biological target: T2, HTR1A serotonin receptor (Homo sapiens, UniProt P08908); experiment: TANGO assay in antagonist mode, HTR1A; type: cell-based; conditions: 1 μM clozapine
T2 sequence (P08908 1-422): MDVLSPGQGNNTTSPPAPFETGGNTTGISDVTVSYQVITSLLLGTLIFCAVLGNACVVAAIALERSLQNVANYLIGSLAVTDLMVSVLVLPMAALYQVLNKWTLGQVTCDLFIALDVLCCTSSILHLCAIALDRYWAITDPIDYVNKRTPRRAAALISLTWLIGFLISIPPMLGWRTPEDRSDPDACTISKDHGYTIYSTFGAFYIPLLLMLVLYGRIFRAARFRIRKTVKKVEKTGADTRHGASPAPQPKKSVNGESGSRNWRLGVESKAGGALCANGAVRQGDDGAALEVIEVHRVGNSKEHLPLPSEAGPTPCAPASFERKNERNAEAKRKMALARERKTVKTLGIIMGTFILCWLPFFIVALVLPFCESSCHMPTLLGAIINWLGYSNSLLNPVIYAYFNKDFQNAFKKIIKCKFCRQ

[5] = biological target: SSTR3 somatostatin receptor (Homo sapiens, UniProt P32745); experiment: PRESTO-TANGO / TANGO β-arrestin recruitment assay, SSTR3; type: cell-based
Sequence of SSTR3 somatostatin receptor (P32745 whole entry): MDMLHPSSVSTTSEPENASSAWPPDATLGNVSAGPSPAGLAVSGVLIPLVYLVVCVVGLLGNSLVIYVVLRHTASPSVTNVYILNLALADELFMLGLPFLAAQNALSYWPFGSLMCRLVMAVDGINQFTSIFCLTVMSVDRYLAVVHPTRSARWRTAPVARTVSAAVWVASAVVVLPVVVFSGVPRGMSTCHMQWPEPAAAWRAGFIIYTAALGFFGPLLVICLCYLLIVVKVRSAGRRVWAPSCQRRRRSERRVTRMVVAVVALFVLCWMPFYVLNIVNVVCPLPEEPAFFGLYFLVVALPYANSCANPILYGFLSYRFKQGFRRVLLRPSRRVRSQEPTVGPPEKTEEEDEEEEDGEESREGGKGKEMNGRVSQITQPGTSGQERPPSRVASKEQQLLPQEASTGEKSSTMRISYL

MRGPRX2 [6] = biological target: T1, MRGPRX2; experiment: PI hydrolysis assay, MRGPRX2; type: cell-based
In short: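 HEK-293T cells were transiently transfected with 10 μg receptor DNA per 15 cm dish and seeded the next day on poly-L-lysine in 1% dialyzed FBS. They were labelled 16 h with 1 μCi/well ³H-inositol in inositol-free DMEM. Concentration series were applied in quadruplicate in HBSS/24 mM NaHCO₃/11 mM glucose/15 mM LiCl, pH 7.4, for 1 h at 37°C. Cells were lysed with 50 mM formic acid, and extracts were counted by SPA beads.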

MRGPRX2 [7] = biological target: T1, MRGPRX2; experiment: calcium mobilization assay, stable MRGPRX2 cell line; type: cell-based; conditions: MRGPRX2-expressing stable cells
In short: (§1)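 Tetracycline-inducible Flp-In T-Rex HEK-T lines carried FLAG-tagged receptor in pcDNA5/FRT/TO and were kept with 15 μg/ml blasticidin and 100 μg/ml hygromycin B. Expression was induced with 1ug/ml tetracycline for 24 h. The calcium assay used 15,000 cells/well and FLIPR Calcium 4 dye (45 min 37°C, 15 min RT), with 16-point 3-fold dilutions at final 10 μM–0.003 nM. Fluorescence was read for 10 s baseline plus 120 s.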

MRGPRX1 [8] = biological target: T3, MRGPRX1 (Homo sapiens, UniProt Q96LB2); experiment: calcium mobilization assay, stable MRGPRX1 cell line; type: cell-based; conditions: MRGPRX1-expressing stable cells
T3 sequence (Q96LB2 whole entry): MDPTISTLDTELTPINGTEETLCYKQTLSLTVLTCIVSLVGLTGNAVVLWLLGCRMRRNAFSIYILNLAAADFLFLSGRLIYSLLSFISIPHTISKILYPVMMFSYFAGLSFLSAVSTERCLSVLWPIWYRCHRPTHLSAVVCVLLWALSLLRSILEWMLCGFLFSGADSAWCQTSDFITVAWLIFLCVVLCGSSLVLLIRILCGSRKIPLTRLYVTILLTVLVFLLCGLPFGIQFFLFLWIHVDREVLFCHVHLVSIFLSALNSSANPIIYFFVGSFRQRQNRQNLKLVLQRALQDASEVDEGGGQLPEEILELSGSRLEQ
In short: as §1

DRD5 dopamine receptor = DRD5 dopamine receptor (Homo sapiens, UniProt P21918); experiment: TANGO β-arrestin recruitment assay, DRD5; type: cell-based; conditions: PRESTO-TANGO screen and concentration-response (Fig. 4c)
Sequence of DRD5 dopamine receptor (P21918 whole entry): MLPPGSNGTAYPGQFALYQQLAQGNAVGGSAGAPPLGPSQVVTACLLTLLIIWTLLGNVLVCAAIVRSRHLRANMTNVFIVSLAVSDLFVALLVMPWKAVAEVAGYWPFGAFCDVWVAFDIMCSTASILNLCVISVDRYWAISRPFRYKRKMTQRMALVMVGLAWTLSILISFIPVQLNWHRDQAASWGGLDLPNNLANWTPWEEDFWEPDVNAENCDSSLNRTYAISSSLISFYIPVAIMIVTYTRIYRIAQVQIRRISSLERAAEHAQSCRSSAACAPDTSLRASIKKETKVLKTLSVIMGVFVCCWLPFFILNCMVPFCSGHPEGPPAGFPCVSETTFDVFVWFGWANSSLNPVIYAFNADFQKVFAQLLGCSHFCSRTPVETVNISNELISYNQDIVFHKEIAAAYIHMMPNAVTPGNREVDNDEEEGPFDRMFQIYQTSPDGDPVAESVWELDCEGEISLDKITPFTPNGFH

DRD4 dopamine receptor = biological target: T4, DRD4 dopamine receptor (Homo sapiens, UniProt P21917); experiment: TANGO β-arrestin recruitment assay, DRD4; type: cell-based; conditions: PRESTO-TANGO screen and concentration-response (Fig. 4b)
T4 sequence (P21917 1-419): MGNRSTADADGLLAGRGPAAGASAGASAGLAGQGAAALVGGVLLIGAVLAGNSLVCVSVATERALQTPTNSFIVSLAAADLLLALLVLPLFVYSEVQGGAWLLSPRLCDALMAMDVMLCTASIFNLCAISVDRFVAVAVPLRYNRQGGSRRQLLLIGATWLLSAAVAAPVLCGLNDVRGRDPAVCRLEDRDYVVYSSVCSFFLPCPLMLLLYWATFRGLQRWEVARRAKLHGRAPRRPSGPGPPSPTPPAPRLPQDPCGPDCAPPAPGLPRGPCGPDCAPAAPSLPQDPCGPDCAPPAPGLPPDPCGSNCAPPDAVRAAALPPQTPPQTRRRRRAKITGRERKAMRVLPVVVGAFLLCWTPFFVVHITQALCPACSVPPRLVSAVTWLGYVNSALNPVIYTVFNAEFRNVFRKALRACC

[9] = tested on: 133 non-orphan, non-olfactory GPCR targets; experiment: PRESTO-TANGO parallel GPCR-ome screening β-arrestin recruitment assay; type: cell-based, human; conditions: of 133 non-orphan
MRGPRX1 [10] = biological target: T3, MRGPRX1; experiment: cAMP; type: cell-based; conditions: Gs assay, HEK293T cells
MRGPRX2 [11] = biological target: T1, MRGPRX2; experiment: cAMP; type: cell-based; conditions: Gs assay, HEK293T cells
MRGPRX4 [12] = biological target: T5, MRGPRX4 (Homo sapiens, UniProt Q96LA9); experiment: calcium mobilization assay, stable MRGPRX4 cell line; type: cell-based; conditions: MRGPRX4-expressing stable cells
T5 sequence (Q96LA9 whole entry): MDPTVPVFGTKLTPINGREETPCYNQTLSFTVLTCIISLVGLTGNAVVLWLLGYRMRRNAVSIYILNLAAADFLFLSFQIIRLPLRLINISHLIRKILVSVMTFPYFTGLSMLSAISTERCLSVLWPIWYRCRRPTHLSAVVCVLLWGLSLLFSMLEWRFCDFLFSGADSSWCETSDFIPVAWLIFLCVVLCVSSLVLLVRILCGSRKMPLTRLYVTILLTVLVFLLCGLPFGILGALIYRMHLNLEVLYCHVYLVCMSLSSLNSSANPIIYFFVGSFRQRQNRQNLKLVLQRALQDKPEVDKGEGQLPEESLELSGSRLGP
In short: as §1

MRGPRX4 orphan GPCR = MRGPRX4 orphan GPCR (Homo sapiens, UniProt Q96LA9); experiment: TANGO β-arrestin recruitment assay, MRGPRX4; type: cell-based; conditions: initial NCC-1 screen
Sequence of MRGPRX4 orphan GPCR (Q96LA9 whole entry): as above

MRGPRX3 = MRGPRX3 (Homo sapiens, UniProt Q96LB0); experiment: cAMP; type: cell-based; conditions: Gs assay, HEK293T cells
Sequence of MRGPRX3 (Q96LB0 whole entry): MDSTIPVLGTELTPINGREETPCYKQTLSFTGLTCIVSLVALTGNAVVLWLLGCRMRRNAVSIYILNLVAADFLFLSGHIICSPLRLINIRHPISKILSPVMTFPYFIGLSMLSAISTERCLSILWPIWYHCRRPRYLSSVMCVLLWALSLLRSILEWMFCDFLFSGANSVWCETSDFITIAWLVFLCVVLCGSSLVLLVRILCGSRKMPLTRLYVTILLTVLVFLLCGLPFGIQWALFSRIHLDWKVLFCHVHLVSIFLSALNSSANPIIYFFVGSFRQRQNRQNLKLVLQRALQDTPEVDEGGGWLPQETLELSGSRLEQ

MRGPRX4 [13] = biological target: T5, MRGPRX4; experiment: cAMP; type: cell-based; conditions: Gi assay, MRGPRX4-expressing cells
MRGPRX4 [14] = biological target: T5, MRGPRX4; experiment: cAMP; type: cell-based; conditions: Gs assay, HEK293T cells
[15] = biological target: T6, CX3CR1 chemokine receptor (Homo sapiens, UniProt P49238); experiment: TANGO β-arrestin recruitment assay, CX3CR1; type: cell-based; conditions: n = 4
T6 sequence (P49238 1-355): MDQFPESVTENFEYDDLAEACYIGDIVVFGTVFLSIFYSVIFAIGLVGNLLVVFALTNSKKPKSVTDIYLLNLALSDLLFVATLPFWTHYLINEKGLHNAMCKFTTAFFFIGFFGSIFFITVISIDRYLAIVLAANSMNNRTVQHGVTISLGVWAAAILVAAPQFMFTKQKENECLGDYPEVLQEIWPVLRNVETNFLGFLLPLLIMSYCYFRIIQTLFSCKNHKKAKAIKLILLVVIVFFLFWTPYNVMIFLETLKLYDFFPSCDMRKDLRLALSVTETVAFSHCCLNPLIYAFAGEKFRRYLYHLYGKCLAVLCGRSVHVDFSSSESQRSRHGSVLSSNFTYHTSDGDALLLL

## CN1CCC(=C2c3ccccc3CC(=O)c3sccc32)CC1 [ketotifen]
MRGPRX2 [1]
  activity in the TANGO assay at MRGPRX2: showed activity

## CC(C)[C@@H](CN1CC[C@@](C)(c2cccc(O)c2)[C@@H](C)C1)NC(=O)[C@H]1Cc2ccc(O)cc2CN1 [JDTic]
MRGPRX2 [1]
  activity in the TANGO assay at MRGPRX2: significant activity

## COC(=O)C[C@](O)(CCCC(C)(C)O)C(=O)O[C@@H]1C(OC)=C[C@]23CCCN2CCc2cc4c(cc2[C@H]13)OCO4 [homoharringtonine]
[2]; of 91 targets tested
  number of targets with greater than 2-fold reduction in luminescence: 58
  percent of targets with greater than 2-fold reduction in luminescence: 64%

## C[C@@H]1CN([C@H]2CC[C@](C#N)(c3ccc(F)cc3)CC2)CC[C@]1(C(=O)O)c1ccccc1 [levocabastine]
[3]; NTSR2-transfected cells, pre-incubation before agonist
  antagonism of SR48692- or SR142948-induced arrestin recruitment responses: antagonists

## β-arrestin2-TEV fusion (from UniProt P32121 1-409) (natural protein)
[4]
  fold response above baseline: 184 fold

## CN1CCC(=C2c3ccccc3C=Cc3ccccc32)CC1 [cyproheptadine]
MRGPRX2 [1]
  activity in the TANGO assay at MRGPRX2: showed activity

## SR142948
[3]
  agonist activity at NTSR2 neurotensin receptors: agonists

## COC(=O)[C@@H]1C[C@H](OC(=O)CSC#N)C(=O)[C@H]2[C@@]1(C)CC[C@H]1C(=O)O[C@H](c3ccoc3)C[C@]21C [RB64]
MRGPRX2 [1]
  activity in the TANGO assay at MRGPRX2: significant activity

## CN1CCN(C2=Nc3cc(Cl)ccc3Nc3ccccc32)CC1 [clozapine]
HTR1D serotonin receptor
  effect of pre-exposure on responses to the agonist LSD: little or no effect
HTR1A serotonin receptor
  effect of pre-exposure on responses to the agonist LSD: little or no effect

## Oc1ccc(/C=C/c2cc(O)cc(O)c2)cc1 [resveratrol]
[2]; of 91 targets tested
  number of targets with greater than 2-fold reduction in luminescence: 70
  percent of targets with greater than 2-fold reduction in luminescence: 77%

## CNCCC(Oc1ccc(C(F)(F)F)cc1)c1ccccc1 (centres unmarked) [Fluoxetine, fluoxetine]
[5]; follow-up assays (data not shown)
  agonist activity at SSTR3 in follow-up assays: not confirmed
[5]; initial PRESTO-TANGO screen
  agonist activity at the SSTR3 somatostatin receptor: modest agonist activity

## COc1cccc(OC)c1-c1cc(C(=O)NC2(C(=O)O)C3CC4CC(C3)CC2C4)nn1-c1ccnc2cc(Cl)ccc12 (centres unmarked) [SR48692]
[3]
  agonist activity at NTSR2 neurotensin receptors: agonists

## COc1ccc2c(c1)[C@]13CCCC[C@@H]1[C@H](C2)N(C)CC3 [dextromethorphan]
MRGPRX2 [6]
  concentration-dependent activity at MRGPRX2 by PI hydrolysis: confirmed
MRGPRX2 [1]
  activity in the TANGO assay at MRGPRX2: showed activity

## CN1CC[C@]23CCCC[C@H]2[C@H]1Cc1ccc(O)cc13 [levorphan]
MRGPRX2 [1]
  activity in the TANGO assay at MRGPRX2: showed activity

## CN1CC[C@]2(c3cccc(O)c3)Cc3nc4ccccc4cc3C[C@H]2C1 [SB 205,607]
MRGPRX2 [6]
  concentration-dependent activity at MRGPRX2 by PI hydrolysis: confirmed
MRGPRX2 [7]
  calcium mobilization response: concentration-dependent responses
MRGPRX2 [1]
  activity in the TANGO assay at MRGPRX2: most active compounds

## BAM8-22
MRGPRX1 [8]
  calcium mobilization response: concentration-dependent responses

## CCN(CC)C(=O)[C@@H]1C=C2c3cccc4[nH]cc(c34)C[C@H]2N(C)C1 [LSD, lysergic acid diethylamide]
DRD5 dopamine receptor
  activity at the D5 dopamine receptor: displayed activity
DRD4 dopamine receptor
  activity at the D4 dopamine receptor: displayed activity
[9]
  number of tested targets with activity: 15

## CC(C)C[C@H](NC(=O)[C@@H](O)[C@H](N)Cc1ccccc1)C(=O)O [bestatin]
[2]; of 91 targets tested
  number of targets with > 2-fold increase in luminescence: 59
  percent of targets with > 2-fold increase in luminescence: 65%

## CC(C)[C@H]1CC[C@H](C(=O)N[C@H](Cc2ccccc2)C(=O)O)CC1 [Nateglinide, nateglinide]
MRGPRX1 [10]
  activity when cAMP was measured at MRGPRX1: inactive
MRGPRX2 [11]
  activity when cAMP was measured at MRGPRX2: inactive
MRGPRX4 [12]
  calcium mobilization response: concentration-dependent responses
MRGPRX4 orphan GPCR
  increase in luminescence over basal levels: 45 fold
MRGPRX3
  activity when cAMP was measured at MRGPRX3: inactive
MRGPRX4 [13]
  inhibition of the cAMP response to isoproterenol: inability
MRGPRX4 [14]
  activity when cAMP was measured at MRGPRX4: exceedingly modest activity at high concentrations
[2]; NCC-1 screen
  selectivity among the 91 targets tested: apparently selective

## CN1CCC(=C2c3ccccc3CCc3sccc32)CC1 [pizotyline]
MRGPRX2 [1]
  activity in the TANGO assay at MRGPRX2: showed activity

B1: CX3CL1: ligand of the CX3CR1 chemokine receptor (protein)
chain: QHHGVTKCNITCSKMTSKIPVALLIHYQQNQASCGKRAIILETRQHRLFCADPKEQWVKDAMQHLDRQAAALTRNGGTFEKQIGEVKPRTTPAAGGMDESVVLEPEATGESSSLEPTPSSQEAQRALGTSPELPTGVTGSSGTRLPPTPKAQDGGPVGTELFRVPPVSTAATWQSSAPHQPGPSLWAEAKTSEAPSTQDPSTQASTASSPAPEENAPSEGQRVWGQGQSPRPENSLEREEMGPVPAHTDAFQDWGPGSMAHVSVVPVSSEGTPSREPVASGSWTPKAEEPIHATMDPQRLGVLITPVPDAQAATRRQAVGLLAFLGLLFCLGVAMFTYQSLQGCPRKMAGEMAEGLRYIPRSCGSNSYVLVPV
[15]
  EC50: 0.34 nM
